Only some compounds are listed: those with a hit (about 4.4% of all), similar ones and a draw of the others.
Calb FLC – affects C. albicans growth with fluconazole; C. albicans CaCi-2 (fluconazole-resistant clinical isolate) + fluconazole, Alamar Blue growth, 48 h; growth inhibition, % (no concentration beside the values); AID 1979; 300,000 compounds, 0.57% hits;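 active = growth inhibition above about 58% in most replicates, limit read from the data, passing the limit was not always enough; inconclusive = exactly half the replicates above a set limit; inactive = most replicates below a set limit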;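 also: all wells also contain fluconazole at 8 µg/ml as a sub-toxic cotreatment; 0% = median of DMSO wells and 100% = median of geldanamycin control wells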
HSF1 activator – increases HSF-1 driven luciferase reporter signal; NIH3T3-HGL HSF-1 luciferase reporter, MG132, 8 h; 100% = twice DMSO control signal; activation, % at 9 µM; 300,000 compounds, 1.7% hits; AID 504408;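 active = mean replicate activation of at least 50% with a set share of replicates each reaching 50%; inconclusive = only one of those two conditions met; inactive = mean below 50% and too few replicates reaching it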;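 also: 0% = median of the neutral control wells and 100% = twice that signal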
HSF1 inh – HSF1 inhibition | activity change, negative = inhibition, % at 7.5 µM (by protocol) | 300,000 compounds, 0.77% hits | NIH3T3-HGL HSE-luciferase, MG132-induced, luminescence 8 h; active compounds read low;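 active = more than half of replicate wells show activity change below -50%, luminescence cut by over half; inconclusive = some wells, but at most half, below -50%; inactive = no replicate well below -50%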;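 also: luciferase reports HSF-1 transcriptional activity via heat shock element; 0% = median of DMSO wells and -100% = zero luminescence signal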
T cruzi repl – T. cruzi replication inhibition; 300,000 compounds, 1.4% hits; T. cruzi beta-gal in NIH3T3, luminescence, 90 h; inhibition, % (no concentration beside the values);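 active = mean inhibition across valid replicates above about 55%, limit read from the data; inconclusive = mean below that limit but half or more replicates reach it; inactive = mean below it, under half of replicates reach it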;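 also: signal also drops with host cell toxicity which is not excluded here; 0% = plate median of DMSO wells and 100% = zero luminescence signal; higher percent means less beta-gal luminescence so fewer parasites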
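Read-out: Parasite load inhibition, % | Test system: Mouse NIH/3T3 fibroblasts infected with β-gal-expressing T. cruzi Tulahuen C4 | Amount: 5,000 cells/well | Medium: DMEM, 2% fetal bovine serum | Signal: GalScreen β-gal luminescence, detergent lysis, 60 min | Timing: 3 h attach, ≥90 h co-culture | Also added: Tulahuen C4 trypomastigotes, 5000/well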
HIF activator – HIF pathway transcriptional activation; activation, % at 7.5 µM (by protocol); U2OS HRE-luciferase reporter, luminescence; normalized: DMSO 0%, desferrioxamine 100%; 300,000 compounds, 0.32% hits; AID 1910;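 active = mean activation of at least 10% of the iron chelator positive control signal, with at least half of replicates also reaching 10%; inconclusive = mean and replicate majority disagree about reaching 10%; inactive = mean and most replicates under 10%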
* marks the source's active call; other numbers are inactive results; ? = inconclusive; nt = no result shown.

SMILES | Calb FLC | HSF1 activator | HSF1 inh | T cruzi repl | HIF activator
Cc1ccc(S(=O)(=O)NC(C)C(=O)Nc2ccc3c(c2)OCO3)cc1 (stereo not drawn) | 8 | -11 | 3 | -12 | 0
Cc1nc(SCC(=O)c2cccs2)c2oc3ccccc3c2n1 | 9 | 51* | 33 | 11 | 1
CN1C(=O)C2(Oc3ccccc3C3CC(c4ccccc4)=NN32)c2ccccc21 (stereo not drawn) | 12 | 76* | 47 | 9 | 2
COc1ccc(-c2cc3ccc(OC(C)C(=O)O)cc3oc2=O)cc1 (stereo not drawn) | 3 | -6 | 2 | -12 | 0
Cc1ccc(C)c(-c2cc(C(=O)Nc3cccc(C(=O)O)c3)c3ccccc3n2)c1 | -5 | -14 | 2 | -8 | 39*
CCC(C)c1ccccc1NC(=O)c1cc(C)no1 (stereo not drawn) | -3 | 59* | 16 | 6 | 0
CCOC(=O)N1CCN(S(=O)(=O)c2cc(Cl)c(OC)cc2Cl)CC1 | -3 | 70* | 41 | 9 | 0
COc1cc2c(cc1OC)C(COc1ccc(F)cc1)N(C(=O)c1ccco1)CC2 (stereo not drawn) | 10 | 6 | 14 | 15 | -5
COC(C/C=C/[C@@H](O)COCc1ccccc1)OC | 5 | -5 | 3 | 17 | -2
Fc1ccc(C2=NN(c3ccccc3)C(c3ccco3)C2)cc1 (stereo not drawn) | -19 | -1 | -1 | 3 | 1
Cc1cc(NC(=O)Cn2ccc([N+](=O)[O-])n2)no1 | -2 | -62 | -52* | -1 | 0
Cc1ccc(S(=O)(=O)NCCC(=O)N2CCN(S(=O)(=O)c3ccccc3)CC2)cc1C | -3 | -65 | -55* | 2 | 0
Cc1onc(-c2ccccc2)c1C(=O)N1CCCC(C(F)(F)F)C1 (stereo not drawn) | -1 | -1 | -4 | -8 | -1
CC(C)NC(=O)NC(=O)CN1C(=O)NC(Cc2c[nH]c3ccccc23)C1=O (stereo not drawn) | -9 | -23 | -10 | -2 | -1
C=CCSc1nc2sc3c(c2c(=O)n1-c1ccc(C)cc1)CCN(C)C3 | 6 | -25 | -7 | 37 | 0
Clc1cc(Br)ccc1OCCOCCN1CCOCC1 | 7 | -2 | -2 | 44 | 0
CN1C(=O)/C(=C/c2cn(CC(=O)N3CCCCC3)c3ccccc23)NC1=S | 112* | nt | nt | nt | nt
COc1ccc(-n2nc3c(N4CCC(C(=O)N5CCCCCC5)CC4)nnc(C)c3c2C)cc1 | -5 | 7 | 7 | 59* | 0
O=C(Nc1nc2ccc(Cl)cc2s1)C1CCCO1 (stereo not drawn) | 7 | -13 | -15 | 32 | 2
Cc1cccc(C)c1NC(=O)C/C(N)=N/O | -5 | 8 | -7 | -13 | 1
O=C(Cc1ccc([N+](=O)[O-])cc1)Nc1cc(C(F)(F)F)cc(C(F)(F)F)c1 | -3 | 3 | -3 | 70* | 0
COc1cc(NCCCC(C)N)c2ncccc2c1 (stereo not drawn) | 1 | 34 | 18 | 45 | 0
CCOC(=O)c1sc(=NC(=O)c2ccco2)n(C)c1C | 106* | nt | nt | nt | nt
COc1ccc(-c2csc(N3CCSCC3)n2)cc1 | -2 | -1 | 7 | -12 | 4
COc1ccc2c(C)nc(Nc3nc(-c4ccccc4)cc(=O)[nH]3)nc2c1 | 7 | 95* | 65 | 37 | 1
SMILES | Calb FLC | HSF1 activator | HSF1 inh | T cruzi repl | HIF activator
CCS(=O)(=O)c1ccc(OC)c(N=Nc2ccc(O)c3ncccc23)c1 | -12 | -8 | -6 | 18 | 0
Cc1ccc(OCc2cc(C(=O)N(C)Cc3cc(C4CC4)n[nH]3)no2)cc1C | 1 | 4 | 9 | 5 | 1
COc1cc(-c2nnc(SC/C=C/c3ccccc3)n2N)cc(OC)c1OC | -12 | 79* | 46 | -13 | 0
CC(C)(C)NC(=O)C(c1cccs1)N(Cc1cccs1)C(=O)c1ccc(CN2CCOCC2)o1 (stereo not drawn) | 3 | 18 | -1 | 14 | 0
CCc1ccc(C(=O)CSc2nc3cc(S(=O)(=O)N4CCOCC4)ccc3n2CC)cc1 | -30 | 21 | 21 | 6 | -4
N=c1c2c(-c3ccccc3)c(-c3ccccc3)n(Cc3ccco3)c2ncn1Cc1ccco1 | ? | 8 | -4 | 57* | 1
COc1ccc(N2CC(C(=O)NC3=NCCS3)CC2=O)cc1 (stereo not drawn) | -3 | 1 | -2 | -13 | -1
O=C(NC(=S)Nc1ccccc1O)c1ccc(Cl)cc1Cl | 111* | 76* | 57 | -1 | 1
Nc1nc(Br)c2c(F)cccc2c1-c1ccc(Cl)cc1 | 22 | 149* | 114 | -3 | -1
CCC(CC)COC(=O)C1=C(C)NC(=O)NC1c1cc(OC)ccc1OC (stereo not drawn) | 9 | 70* | 26 | 24 | 1
COC(=O)c1c(NC(=O)c2ccc([N+](=O)[O-])o2)sc2c1CCN(C(C)C)C2 | 2 | 169* | 110 | 7 | -4
CCN(CC)c1ccc(/C=N/NC(=O)c2ccc3c(c2)OCCO3)cc1 | 0 | -59 | -52* | 14 | -9
Clc1ccc(OCCOCCN2CCCCC2)c(Br)c1 | 24 | -1 | -10 | 59* | 0
CCOc1ccc(CN2CCNC(=O)C2CC(=O)NCCN2CCOC2=O)cc1 (stereo not drawn) | -7 | 1 | -8 | -11 | 1
Cc1ccc(NCC(=O)Nc2cccc(F)c2)cc1S(=O)(=O)N1CCCCCC1 | -8 | 2 | 4 | 16 | 1
Cc1ccc(O)c(NC(=O)C2CCCN2C(=O)OCc2ccccc2)c1 (stereo not drawn) | -2 | -3 | -5 | 5 | 0
COc1ccc(C(=O)C2CCCN(Cc3ccc(NC(C)=O)cc3)C2)cc1OC (stereo not drawn) | -1 | -76 | -72* | 1 | -1
Cc1ccc(NC(=O)CN2CCN(S(=O)(=O)c3cccs3)CC2)cc1S(=O)(=O)N(C)C | -35 | 9 | 0 | 4 | 0
COc1cc(/C=N/NC(=O)c2nc3ccccn3c2C)cc(OC)c1O | 0 | 4 | -6 | 81* | 0
CCn1cc(C(=O)OCC(=O)Nc2ccc(C(C)C)cc2)c(=O)c2ccc(C)nc21 | ? | -2 | -1 | -6 | 1
Cc1ccc(Nc2cc(C)nc(-c3ccccc3)n2)cc1 | -2 | 52* | 20 | 8 | 4
COc1ccccc1-n1c(CCn2nc(C)c(Br)c2C)n[nH]c1=S | -3 | -3 | -10 | 21 | 0
CC1CCCN(C(=O)CSc2nnc(-c3ccc(O)cc3)o2)C1 (stereo not drawn) | -3 | -65 | -57* | 7 | 0
Cc1cccc(/C=N/NC(=O)CN2CCCCCCC2)c1 | 3 | -82 | -76* | -6 | 0
CCOC(=O)c1c(C)nc2cc(C)ccn12 | -4 | 16 | 10 | 2 | 14*
C/C(=N\NC(=O)c1c[nH]c2ccccc12)c1ccccn1 | -30 | 28 | 8 | 82* | 5
O=C(/C=C/c1ccccc1)Nc1cccnc1Oc1ccccc1F | 3 | 10 | 9 | 11 | 2

Source: PubChem (Broad Institute)
